Data reported in ChEMBL document CHEMBL5678799 (Biochem J, 2009).
The source made the active and inactive calls. The calls are words filed in the database; no cut-off is given here.

Tests used:
[1] = test system: RAC-alpha serine/threonine-protein kinase (Homo sapiens), P31749 [S473D]; test: Inhibition of recombinant human His6-tagged AKT1 S473D mutant (118 to 480 residues) expressed in baculovirus infected Sf21 cells assessed as remaining activity at 10 uM using crosstide peptide as substrate incubated for 30 mins in presence of [gamma-33P]ATP by filter binding method relative to control
How it was run: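 Radiometric panel assay run robotically at 21 °C for 30 min, linear in time and enzyme. […] Activity is expressed as percentage of the compound-omitted control, averaged from triplicates ± S.D.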

[2] = target: Serine/threonine-protein kinase Chk1 (Homo sapiens) (UniProt O14757); test: Inhibition of recombinant human N-terminal GST-tagged CHK1 (1 to 476 residues) expressed in baculovirus infected Sf21 cells assessed as remaining activity at 1 uM using CHKtide as substrate incubated for 30 mins in presence of [gamma-33P]ATP by filter binding method relative to control
How it was run: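 Robotic radiometric panel assay, 30 min at room temperature (21 °C), with 10 mM magnesium acetate. […] Compound at 1 or 10 µM. Residual activity expressed relative to compound-free control; triplicate average ± S.D.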

[3] = target: Mitogen-activated protein kinase 1 (Homo sapiens) (UniProt P28482); test: Inhibition of recombinant human N-terminal GST-tagged ERK2 (2 to 360 residues) expressed in Escherichia coli assessed as remaining activity at 1 uM using MBP as substrate incubated for 30 mins in presence of [gamma-33P]ATP by filter binding method relative to control
How it was run: (§1)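 Incubation was 30 min at room temperature (21 °C) under conditions linear with time and enzyme amount. Activity is reported as percent of control lacking compound, triplicate mean ± S.D.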

[4] = target: Fibroblast growth factor receptor 1 (Homo sapiens) (UniProt P11362); test: Inhibition of recombinant human N-terminal His6-tagged FGFR1 (400 to 820 residues) expressed in baculovirus infected Sf21 cells assessed as remaining activity at 1 uM using Poly(Glu,Tyr) as substrate incubated for 30 mins in presence of [gamma-33P]ATP by filter binding method relative to control
How it was run: (§2)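 Panel assays were run for 30 min at 21 °C, within the linear range for time and enzyme. […] Results are percent activity remaining relative to compound-free control, averaged from triplicate ± S.D.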

[5] = target: Serine/threonine-protein kinase Nek6 (Homo sapiens) (UniProt Q9HC98); test: Inhibition of recombinant human His6-tagged NEK6 (8 to 313 residues) expressed in baculovirus infected Sf21 cells assessed as remaining activity at 1 uM using FLAKSFGSPNRAYKK as substrate incubated for 30 mins in presence of [gamma-33P]ATP by filter binding method relative to control
How it was run: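 Run robotically for 30 min at 21 °C under linear conditions. Compound at 1 or 10 µM. Percentage activity remaining versus control without compound, triplicate mean ± S.D.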

[6] = target: Mitogen-activated protein kinase 12 (Homo sapiens) (UniProt P53778); test: Inhibition of recombinant human N-terminal GST-tagged P38gamma (1 to 367 residues) expressed in Escherichia coli assessed as remaining activity at 1 uM using MBP as substrate incubated for 30 mins in presence of [gamma-33P]ATP by filter binding method relative to control
How it was run: (§3)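 Radiometric kinase panel run robotically at room temperature (21 °C) for 30 min, linear in time and enzyme. […] Activity is expressed as percent of control without compound, from triplicate determinations ± S.D.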

[7] = test system: Ribosomal protein S6 kinase beta-1 (Homo sapiens), P23443 [T412E]; test: Inhibition of recombinant human His6-tagged S6K1 T412E mutant (1 to 421 residues) expressed in baculovirus infected Sf21 cells assessed as remaining activity at 1 uM using KKRNRTLTV as substrate incubated for 30 mins in presence of [gamma-33P]ATP by filter binding method relative to control
How it was run: (§4)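 Incubations ran robotically for 30 min at room temperature (21 °C) under linear conditions. Results are percent activity remaining versus controls without compound, as the mean of triplicates ± S.D.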

[8] = target: Fibroblast growth factor receptor 1 (Homo sapiens) (UniProt P11362); test: Inhibition of recombinant human N-terminal His6-tagged FGFR1 (400 to 820 residues) expressed in baculovirus infected Sf21 cells assessed as remaining activity at 10 uM using Poly(Glu,Tyr) as substrate incubated for 30 mins in presence of [gamma-33P]ATP by filter binding method relative to control; how it was run: as §2
[9] = target: Insulin-like growth factor 1 receptor (Homo sapiens) (UniProt P08069); test: Inhibition of recombinant human N-terminal His6-tagged IGF1R (954 to 1367 residues) expressed in baculovirus infected Sf21 cells assessed as remaining activity at 10 uM using KKKSPGEYVNIEFG as substrate incubated for 30 mins in presence of [gamma-33P]ATP by filter binding method relative to control; how it was run: as §3
[10] = target: MAP kinase-activated protein kinase 2 (Homo sapiens) (UniProt P49137); test: Inhibition of recombinant human N-terminal GST/C-terminal Myc-tagged MAPKAPK2 (46 to 400 residues) expressed in Escherichia coli assessed as remaining activity at 10 uM using KKLNRTLSVA as substrate incubated for 30 mins in presence of [gamma-33P]ATP by filter binding method relative to control; how it was run: as §4
[11] = target: Mitogen-activated protein kinase 14 (Homo sapiens) (UniProt Q16539); test: Inhibition of recombinant human N-terminal GST-tagged P38alpha (1 to 360 residues) expressed in Escherichia coli assessed as remaining activity at 10 uM using MBP as substrate incubated for 30 mins in presence of [gamma-33P]ATP by filter binding method relative to control; how it was run: as §1
[12] = target: Serine/threonine-protein kinase pim-3 (Homo sapiens) (UniProt Q86V86); test: Inhibition of recombinant human N-terminal His6-tagged PIM3 (2 to 326 residues) expressed in baculovirus infected Sf21 cells assessed as remaining activity at 10 uM using RSRHSSYPAGT as substrate incubated for 30 mins in presence of [gamma-33P]ATP by filter binding method relative to control
[13] = target: Vascular endothelial growth factor receptor 1 (Homo sapiens) (UniProt P17948); test: Inhibition of recombinant human N-terminal GST-tagged VEGFR1 (784 to 1338 residues) expressed in baculovirus infected Sf21 cells assessed as remaining activity at 10 uM using KKKSPGEYVNIEFG as substrate incubated for 30 mins in presence of [gamma-33P]ATP by filter binding assay relative to control; how it was run: as §2
[14] = test system: MEF; test: Growth inhibition of MEF cells assessed reduction in cell viability at 3 uM incubated for 1 to 3 days by crystal violet staining based assay; type: toxicity; settings: mouse, time 1-3 day
How it was run: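 MEFs seeded at 20000 cells per 1.91 cm2 well, grown overnight in 10% foetal bovine serum, then cultured 1, 2 or 3 days with 3 μM inhibitor, 100 nM rapamycin or DMSO. Medium changed every 24 h with freshly dissolved inhibitors. Cells fixed in 4% paraformaldehyde, stained with 0.1% Crystal Violet, dye extracted in 10% acetic acid, A590 read. Quadruplicate wells, expressed as % of DMSO control.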

[15] = target: mTORC1 (Homo sapiens) (UniProt P42345+Q8N122+Q9BVC4); settings: HEK293, dose 30.0 nM, time 30.0 min
[16] = target: mTORC2 (Homo sapiens) (UniProt P42345+Q6R327+Q9BVC4+Q9BPZ7); settings: HEK293, dose 30-100 nM, time 30.0 min

Fibroblast growth factor receptor 1 (Homo sapiens), sequence (P11362 22-822 limits assumed): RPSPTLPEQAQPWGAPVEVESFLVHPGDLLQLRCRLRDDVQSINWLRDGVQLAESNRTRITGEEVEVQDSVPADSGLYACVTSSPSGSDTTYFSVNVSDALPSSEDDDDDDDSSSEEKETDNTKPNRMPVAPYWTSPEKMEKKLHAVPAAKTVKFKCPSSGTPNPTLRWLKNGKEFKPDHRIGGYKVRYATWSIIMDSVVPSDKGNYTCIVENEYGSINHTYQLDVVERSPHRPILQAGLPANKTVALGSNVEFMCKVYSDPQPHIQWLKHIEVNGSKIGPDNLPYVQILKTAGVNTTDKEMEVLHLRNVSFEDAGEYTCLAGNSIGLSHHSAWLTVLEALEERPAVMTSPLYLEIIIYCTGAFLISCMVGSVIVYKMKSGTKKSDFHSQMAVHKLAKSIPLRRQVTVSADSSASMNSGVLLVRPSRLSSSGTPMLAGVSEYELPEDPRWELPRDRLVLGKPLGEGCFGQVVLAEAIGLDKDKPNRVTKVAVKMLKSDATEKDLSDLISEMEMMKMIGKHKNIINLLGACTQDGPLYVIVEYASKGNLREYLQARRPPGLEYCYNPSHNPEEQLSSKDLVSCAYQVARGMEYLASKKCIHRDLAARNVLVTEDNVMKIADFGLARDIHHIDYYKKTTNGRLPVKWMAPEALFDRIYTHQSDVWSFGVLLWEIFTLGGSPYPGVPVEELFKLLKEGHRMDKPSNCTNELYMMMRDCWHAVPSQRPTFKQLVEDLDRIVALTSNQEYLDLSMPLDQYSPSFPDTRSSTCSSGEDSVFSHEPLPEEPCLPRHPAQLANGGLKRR
Insulin-like growth factor 1 receptor (Homo sapiens), sequence (P08069 31-736 limits assumed): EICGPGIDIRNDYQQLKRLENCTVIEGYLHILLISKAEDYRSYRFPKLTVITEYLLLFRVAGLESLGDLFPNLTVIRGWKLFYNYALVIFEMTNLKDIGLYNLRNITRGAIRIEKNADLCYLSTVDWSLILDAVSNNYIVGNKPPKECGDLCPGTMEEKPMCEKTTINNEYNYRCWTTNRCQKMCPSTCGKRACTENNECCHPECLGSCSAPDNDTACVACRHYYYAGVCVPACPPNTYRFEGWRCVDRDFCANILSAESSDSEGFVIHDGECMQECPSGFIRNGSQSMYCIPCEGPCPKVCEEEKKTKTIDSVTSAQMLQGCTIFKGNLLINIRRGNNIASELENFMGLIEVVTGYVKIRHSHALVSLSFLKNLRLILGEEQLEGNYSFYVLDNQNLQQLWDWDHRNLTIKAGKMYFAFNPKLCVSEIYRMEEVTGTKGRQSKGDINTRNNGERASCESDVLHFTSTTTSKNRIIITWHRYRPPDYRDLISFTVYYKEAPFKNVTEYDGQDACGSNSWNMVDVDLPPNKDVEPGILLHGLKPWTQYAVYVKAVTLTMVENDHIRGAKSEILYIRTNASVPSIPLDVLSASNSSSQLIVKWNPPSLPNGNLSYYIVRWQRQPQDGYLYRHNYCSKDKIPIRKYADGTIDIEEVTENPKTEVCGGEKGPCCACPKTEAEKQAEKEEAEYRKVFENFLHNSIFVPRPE
Insulin-like growth factor 1 receptor (Homo sapiens), sequence (P08069 741-1367 limits assumed): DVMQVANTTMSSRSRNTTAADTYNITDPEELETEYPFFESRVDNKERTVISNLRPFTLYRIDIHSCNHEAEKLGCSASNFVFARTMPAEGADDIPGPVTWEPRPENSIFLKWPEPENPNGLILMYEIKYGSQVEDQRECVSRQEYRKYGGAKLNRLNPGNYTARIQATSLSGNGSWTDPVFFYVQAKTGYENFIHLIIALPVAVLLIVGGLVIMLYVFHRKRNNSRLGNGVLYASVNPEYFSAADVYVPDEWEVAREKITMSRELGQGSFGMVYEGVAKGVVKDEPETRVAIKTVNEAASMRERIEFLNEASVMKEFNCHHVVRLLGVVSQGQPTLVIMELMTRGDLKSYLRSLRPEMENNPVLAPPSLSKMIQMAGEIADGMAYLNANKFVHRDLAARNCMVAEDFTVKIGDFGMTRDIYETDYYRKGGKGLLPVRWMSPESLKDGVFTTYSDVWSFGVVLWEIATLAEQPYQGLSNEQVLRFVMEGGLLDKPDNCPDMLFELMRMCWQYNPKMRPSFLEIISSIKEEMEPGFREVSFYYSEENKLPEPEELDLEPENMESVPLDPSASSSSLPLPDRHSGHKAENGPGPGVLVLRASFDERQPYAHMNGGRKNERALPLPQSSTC
Mitogen-activated protein kinase 1 (Homo sapiens), sequence (P28482 whole entry, the tested form may be a part): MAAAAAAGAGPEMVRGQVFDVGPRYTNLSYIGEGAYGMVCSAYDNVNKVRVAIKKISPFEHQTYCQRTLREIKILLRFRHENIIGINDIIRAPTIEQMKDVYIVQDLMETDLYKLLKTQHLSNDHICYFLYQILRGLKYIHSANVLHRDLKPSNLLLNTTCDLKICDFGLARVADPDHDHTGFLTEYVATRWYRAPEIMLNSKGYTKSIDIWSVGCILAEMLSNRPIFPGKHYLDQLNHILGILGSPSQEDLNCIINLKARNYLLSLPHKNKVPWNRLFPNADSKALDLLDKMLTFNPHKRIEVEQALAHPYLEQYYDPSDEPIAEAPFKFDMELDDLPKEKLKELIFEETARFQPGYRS
Vascular endothelial growth factor receptor 1 (Homo sapiens), sequence (P17948 whole entry, the tested form may be a part): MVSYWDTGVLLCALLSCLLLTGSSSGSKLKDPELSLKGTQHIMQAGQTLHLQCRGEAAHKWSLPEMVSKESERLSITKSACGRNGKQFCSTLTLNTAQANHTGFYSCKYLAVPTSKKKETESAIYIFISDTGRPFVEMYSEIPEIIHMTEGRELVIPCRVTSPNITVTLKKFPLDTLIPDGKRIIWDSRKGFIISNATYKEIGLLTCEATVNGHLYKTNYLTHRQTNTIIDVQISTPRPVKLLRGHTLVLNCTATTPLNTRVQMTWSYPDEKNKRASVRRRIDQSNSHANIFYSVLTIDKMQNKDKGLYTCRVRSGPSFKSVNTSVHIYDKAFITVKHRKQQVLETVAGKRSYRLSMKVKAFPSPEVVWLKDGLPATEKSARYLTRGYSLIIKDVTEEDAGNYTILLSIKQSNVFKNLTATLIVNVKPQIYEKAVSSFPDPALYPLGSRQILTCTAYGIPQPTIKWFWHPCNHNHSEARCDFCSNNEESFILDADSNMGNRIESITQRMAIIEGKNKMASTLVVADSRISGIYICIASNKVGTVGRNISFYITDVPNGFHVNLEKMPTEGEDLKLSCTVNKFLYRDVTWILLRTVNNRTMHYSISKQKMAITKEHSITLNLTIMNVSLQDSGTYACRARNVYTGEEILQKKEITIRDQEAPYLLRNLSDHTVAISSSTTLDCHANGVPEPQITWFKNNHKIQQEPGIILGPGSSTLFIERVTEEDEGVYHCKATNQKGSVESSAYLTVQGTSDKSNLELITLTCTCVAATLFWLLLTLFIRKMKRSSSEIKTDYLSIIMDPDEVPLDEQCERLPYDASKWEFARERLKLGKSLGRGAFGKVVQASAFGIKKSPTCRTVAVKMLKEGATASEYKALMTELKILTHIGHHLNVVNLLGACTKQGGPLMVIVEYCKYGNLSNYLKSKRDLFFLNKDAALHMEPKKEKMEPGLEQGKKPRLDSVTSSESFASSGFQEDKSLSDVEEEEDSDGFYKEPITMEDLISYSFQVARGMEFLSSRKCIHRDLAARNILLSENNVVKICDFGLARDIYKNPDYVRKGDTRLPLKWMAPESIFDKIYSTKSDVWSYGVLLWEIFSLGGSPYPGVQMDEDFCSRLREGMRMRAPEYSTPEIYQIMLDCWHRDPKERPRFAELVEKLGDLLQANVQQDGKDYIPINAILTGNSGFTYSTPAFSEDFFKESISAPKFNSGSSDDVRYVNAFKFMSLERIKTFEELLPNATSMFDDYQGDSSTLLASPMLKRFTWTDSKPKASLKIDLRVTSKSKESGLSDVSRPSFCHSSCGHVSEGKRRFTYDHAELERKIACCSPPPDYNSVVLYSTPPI
Serine/threonine-protein kinase Nek6 (Homo sapiens), sequence (Q9HC98 whole entry, the tested form may be a part): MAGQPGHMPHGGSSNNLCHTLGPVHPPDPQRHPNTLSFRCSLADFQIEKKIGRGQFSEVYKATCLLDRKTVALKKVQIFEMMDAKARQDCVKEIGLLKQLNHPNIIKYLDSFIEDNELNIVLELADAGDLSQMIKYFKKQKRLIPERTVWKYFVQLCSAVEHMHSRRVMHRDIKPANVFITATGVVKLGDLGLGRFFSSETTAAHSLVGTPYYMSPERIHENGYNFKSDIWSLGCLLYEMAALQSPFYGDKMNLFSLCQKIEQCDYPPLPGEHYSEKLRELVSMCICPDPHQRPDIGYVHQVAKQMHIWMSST
MAP kinase-activated protein kinase 2 (Homo sapiens), sequence (P49137 whole entry, looked up, the tested form may be a part): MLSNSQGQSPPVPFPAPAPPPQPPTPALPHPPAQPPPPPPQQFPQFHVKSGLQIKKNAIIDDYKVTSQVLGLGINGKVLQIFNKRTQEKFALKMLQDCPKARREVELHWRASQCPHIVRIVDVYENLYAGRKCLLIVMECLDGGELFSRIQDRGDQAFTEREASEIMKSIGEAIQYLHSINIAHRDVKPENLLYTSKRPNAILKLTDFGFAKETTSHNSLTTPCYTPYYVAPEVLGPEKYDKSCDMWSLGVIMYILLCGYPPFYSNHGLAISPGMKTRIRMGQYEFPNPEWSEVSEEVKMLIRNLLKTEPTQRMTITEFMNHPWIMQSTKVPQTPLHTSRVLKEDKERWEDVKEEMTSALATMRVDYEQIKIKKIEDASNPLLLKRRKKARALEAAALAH

`COc1ccc(-c2ccc3c(N4CCOCC4)nc(N4C[C@@H](C)O[C@@H](C)C4)nc3n2)cc1CO` [Ku-0063794] gave an Activity [1] of 90%, an Activity [2] of 87% and an Activity [3] of 102%. It also gave an Activity [4] of 102%, an Activity [5] of 74% and an Activity [6] of 89%. It also gave an Activity [7] of 104%, an Activity [8] of 87% and an Activity [9] of 89%. It also gave an Activity [10] of 81%, an Activity [11] of 96% and an Activity [12] of 75%. The Activity [13] was 92%, the “growth inhibition (GI)” value [14] was “Toxic” and the inhibition [15] was 90%. For the same molecule, the inhibition [16] was “Active”.
